The target of assay [1] is T1, G-protein coupled receptor 84 (Homo sapiens, UniProt Q9NQS5). Nature of the assay: Antagonist activity at Gi coupled human GPR84 expressed in CHO cells assessed as inhibition of decanoic acid-induced receptor activation at 10 uM. It is filed as cell-based.
Assay [2] has as its target T1, G-protein coupled receptor 84. Nature of the assay: Agonist activity at Gi coupled human GPR84 expressed in CHO cells assessed as inhibition of forskolin-induced cAMP accumulation after 15 mins in presence of [3H]-cAMP by radiometric assay. It is filed as functional, cell-based. The procedure, abridged:
(§1)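 Forskolin (10 µM) added with or without test compound for 15 min. Cells lysed in hot (90 °C) EDTA/Triton X-100 solution. cAMP measured radiometrically with bovine adrenal binding protein and [³H]cAMP, expressed as % of forskolin-alone response.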
For orientation: cAMP levels reflect the balance of adenylyl cyclase and phosphodiesterase activity.

Assay [3] shares this target. In words: Agonist activity at Gi coupled human GPR84 expressed in CHO cells assessed as inhibition of forskolin-induced cAMP accumulation at 10 uM after 15 mins in presence of [3H]-cAMP by radiometric assay relative to decanoic acid. It counts as functional, cell-based. The procedure, abridged: as §1
Assay [4] has the same target. Nature of the assay: Agonist activity at human GPR84 expressed in CHO cells assessed as beta-arrestin recruitment after 90 mins by beta-galactosidase complementation assay. It counts as cell-based. In a few lines: (§2)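 CHO cells co-expressing human GPR84–β-galactosidase fragment and β-arrestin–complementary fragment, 20,000 per well. Compounds in DMSO (final ≤1 %) added for 90 min, then detection reagent for 60 min at rt; luminescence read. Three to five independent experiments in duplicate.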
For orientation: Arrestin recruitment assays detect the binding of arrestin to an activated receptor.

For assay [5] the target is unchanged. Nature of the assay: Agonist activity at human GPR84 expressed in CHO cells assessed as beta-arrestin recruitment at 10 uM after 90 mins by beta-galactosidase complementation assay relative to embelin. It counts as cell-based. The procedure, abridged:
as §2

The target in assay [6] is Free fatty acid receptor 1 (Homo sapiens, UniProt O14842). Nature of the assay: Agonist activity at Gq protein coupled human FFAR1 expressed in human 1321N1 cells assessed as induction of intracellular calcium level at 10 uM measured at 1.2 secs time interval by Fluo-4-AM dye based fluorescence assay. It is filed as functional, cell-based. In a few lines: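 1321N1 astrocytoma cells retrovirally expressing human FFAR1, 50,000 per well, loaded 60 min at rt in dark with 3 µM Fluo-4-AM and 0.06 % Pluronic F-127 in HBSS. Compounds at 10 µM final; antagonist mode uses 30 min preincubation before TUG-424 (final 1 µM). Fluorescence at 520 nm (excitation 485 nm), 90 reads at 1.2 s intervals. Normalized to TUG-424 at 10 µM (agonist) or 1 µM (antagonist).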
A general note: Calcium flux is commonly read through the fluorescence of an indicator in the cells.

Assay [7] has as its target T2, Free fatty acid receptor 4 (Homo sapiens) (UniProt Q5NUL3).
T2 sequence (whole entry): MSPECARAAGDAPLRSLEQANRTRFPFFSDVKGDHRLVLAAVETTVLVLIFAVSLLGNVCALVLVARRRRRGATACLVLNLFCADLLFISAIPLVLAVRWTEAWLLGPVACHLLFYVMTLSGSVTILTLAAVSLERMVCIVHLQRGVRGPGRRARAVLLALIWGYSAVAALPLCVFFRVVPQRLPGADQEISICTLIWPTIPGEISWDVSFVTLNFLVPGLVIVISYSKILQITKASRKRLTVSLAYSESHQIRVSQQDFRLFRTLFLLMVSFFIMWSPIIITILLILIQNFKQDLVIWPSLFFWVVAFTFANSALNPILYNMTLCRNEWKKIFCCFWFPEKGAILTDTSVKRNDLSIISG
In words: Antagonist activity at human FFAR4 expressed in CHO cells assessed as inhibition of TUG-89-induced beta-arrestin recruitment at 10 uM preincubated for 30 mins followed by TUG-89 addition measured after 90 mins by beta-galactosidase complementation assay. It is filed as cell-based.

The target of assay [8] is T2, Free fatty acid receptor 4 (Homo sapiens). Nature of the assay: Agonist activity at human FFAR4 expressed in CHO cells assessed as beta-arrestin recruitment at 10 uM after 90 mins by beta-galactosidase complementation assay. It counts as cell-based. In a few lines: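 Human FFAR4 in CHO β-galactosidase complementation cells, 30,000 per well, serum-free F12 ~4 h before assay; final DMSO 1 %, compounds 10 µM. Agonist mode: 90 min with agonist, then detection 60 min rt dark; luminescence. 3–4 experiments in duplicate.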

Activity calls are given as the source filed them. Some results are limits rather than exact numbers.

Data on 21 compounds can be found in ChEMBL document CHEMBL4014307, “Diindolylmethane Derivatives: Potent Agonists of the Immunostimulatory Orphan G Protein-Coupled Receptor GPR84” (J Med Chem, 2017).

T1 sequence (Q9NQS5 whole entry): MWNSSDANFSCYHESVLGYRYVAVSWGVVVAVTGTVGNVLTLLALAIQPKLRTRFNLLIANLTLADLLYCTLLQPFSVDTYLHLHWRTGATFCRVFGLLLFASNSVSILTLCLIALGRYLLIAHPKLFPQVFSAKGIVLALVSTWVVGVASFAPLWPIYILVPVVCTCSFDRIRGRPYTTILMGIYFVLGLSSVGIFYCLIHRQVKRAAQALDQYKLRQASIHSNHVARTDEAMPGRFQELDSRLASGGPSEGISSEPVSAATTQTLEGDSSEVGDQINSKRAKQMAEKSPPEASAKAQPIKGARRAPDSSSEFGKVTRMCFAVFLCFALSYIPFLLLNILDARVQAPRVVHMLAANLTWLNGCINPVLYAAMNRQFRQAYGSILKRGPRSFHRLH
Chain of Free fatty acid receptor 1 (O14842 whole entry): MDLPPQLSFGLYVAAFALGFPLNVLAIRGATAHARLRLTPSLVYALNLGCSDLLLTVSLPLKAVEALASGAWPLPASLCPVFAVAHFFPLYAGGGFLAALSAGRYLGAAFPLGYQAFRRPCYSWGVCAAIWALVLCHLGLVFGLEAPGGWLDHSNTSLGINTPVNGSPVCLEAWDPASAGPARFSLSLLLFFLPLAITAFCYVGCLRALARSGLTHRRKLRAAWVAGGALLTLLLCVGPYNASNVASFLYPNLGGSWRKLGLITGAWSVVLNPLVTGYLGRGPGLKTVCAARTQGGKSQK

Broadly, the EC50 is the concentration at which the effect is half-maximal. What is called Emax is the size of the effect at its maximum, as opposed to the concentration needed. Regarding `Cn1cc(Cc2c[nH]c3ccccc23)c2ccccc21`, the inhibition result in assay [1] and in assay [7] was “inactive” throughout. The EC50 in assay [2] is no less than 10 µM; in assay [4], greater than 10 µM. Moreover, the values for the Emax in assay [3] and in assay [5] were 43% and 8%, respectively. The result in assay [6] and in assay [8] was inactive.

With `CC(c1c[nH]c2ccccc12)c1c[nH]c2ccccc12` [VIBRINDOLE A], the inhibition result in assay [1] and in assay [7] was “inactive” throughout. Also, the EC50 in assay [2] and in assay [4] was greater than 10 µM each time. Also, the results for the Emax in assay [3] and in assay [5] were -5% and 3%, respectively. The outcome in assay [6] and in assay [8] was inactive.

With `Fc1ccc2[nH]cc(Cc3c[nH]c4ccc(F)c(F)c34)c2c1F`, the EC50 in assay [2] was 0.377 µM; in assay [4], greater than 10 µM. Moreover, the Emax in assay [3] was 123%; in assay [5], -2%. Moreover, the outcome in assay [6] and in assay [8] was inactive. The inhibition entry in assay [7] was “inactive”.

Regarding `O=C1Nc2ccccc2C1=Cc1ccc2[nH]ccc2c1`, the inhibition result in assay [1] and in assay [7] was “inactive” in each case. For the same compound, the EC50 in assay [2] and in assay [4] was greater than 10 µM each time. Moreover, the Emax in assay [3] is -16%; in assay [5], -7%. Moreover, the outcome in assay [6] and in assay [8] was inactive.

Consider `Cc1ccc2[nH]cc(Cc3c[nH]c4ccc(C)cc34)c2c1`, for which the EC50 in assay [2] and in assay [4] was no less than 10 µM throughout. For the same compound, the Emax in assay [3] was found to be 45%; in assay [5] it was 49%. For the same compound, the outcome in assay [6] and in assay [8] was inactive. In assay [7], the inhibition entry was “inactive”.

As for `Fc1cc2c(Cc3c[nH]c4cc(Cl)c(F)cc34)c[nH]c2cc1Cl`, the values for the EC50 in assay [2] and in assay [4] were 10.8 µM and 3.98 µM, respectively. In addition, the Emax was found to be 83% in assay [3] and 181% in assay [5]. The inhibition entry in assay [7] was “inactive”. Besides, in assay [8], the result was inactive.

As for `Fc1cc2[nH]cc(Cc3c[nH]c4cc(F)c(F)cc34)c2cc1F`, the results for the EC50 in assay [2] and in assay [4] were 0.187 µM and 10.3 µM, respectively. For the same compound, the Emax in assay [3] came to 121%; in assay [5], 92%. In addition, the outcome in assay [6] and in assay [8] was inactive. Besides, in assay [7], the inhibition result was “inactive”.

On to `CC(c1c[nH]c2cccc(F)c12)c1c[nH]c2cccc(F)c12`, for which the inhibition result in assay [1] and in assay [7] was “inactive” throughout. For the same compound, the EC50 in assay [2] and in assay [4] was greater than 10 µM in each case. The results for the Emax in assay [3] and in assay [5] were 5% and 34%, respectively. Also, the outcome in assay [6] and in assay [8] was inactive.

As to `O=C(O)c1ccc2[nH]cc(Cc3c[nH]c4ccc(C(=O)O)cc34)c2c1`, the inhibition entry in assay [1] and in assay [7] was “inactive” each time. In addition, the EC50 was no less than 10 µM in assay [2] and greater than 10 µM in assay [4]. Besides, the values for the Emax in assay [3] and in assay [5] were 28% and -5%, respectively. Besides, the result in assay [6] and in assay [8] was inactive.

`O=C1Nc2ccccc2/C1=C/c1c[nH]c2ccccc12`: the inhibition result in assay [1] and in assay [7] was “inactive” throughout. In addition, the EC50 in assay [2] and in assay [4] was greater than 10 µM in each case. Further, the results for the Emax in assay [3] and in assay [5] were -17% and -22%, respectively. Also, the result in assay [6] and in assay [8] was inactive.

As for `Clc1cccc2[nH]cc(Cc3c[nH]c4cccc(Cl)c34)c12`, the EC50 is 1.14 µM in assay [2] and greater than 10 µM in assay [4]. In addition, the Emax came to 111% in assay [3] and 25% in assay [5]. The outcome in assay [6] and in assay [8] was inactive. Besides, in assay [7], the inhibition result is “inactive”.

Regarding `COc1ccc2[nH]cc(Cc3c[nH]c4ccc(OC)cc34)c2c1`, the EC50 in assay [2] was 0.365 to 0.369 µM; in assay [4], 1.2 µM. Further, the figures for the Emax in assay [3] and in assay [5] were 119% and 103%, respectively. The result in assay [6] and in assay [8] was inactive. Also, the inhibition entry in assay [7] was “inactive”.

For the compound `Fc1cc2cc[nH]c2cc1F`, the EC50 in assay [2] is greater than 10 µM; in assay [4] it was 2.97 µM.

Take `O=C(c1c[nH]c2ccccc12)c1c[nH]c2ccccc12`: the figures for the EC50 in assay [2] and in assay [4] were 0.553 µM and 19 µM, respectively. Further, the results for the Emax in assay [3] and in assay [5] were 104% and 161%, respectively. The result in assay [6] and in assay [8] was inactive. For the same compound, the inhibition result in assay [7] was “inactive”.

Regarding `Fc1ccc2[nH]cc(Cc3c[nH]c4ccccc34)c2c1`, the values for the Emax in assay [3] and in assay [5] were 115% and 72%, respectively. For the same compound, the result in assay [6] and in assay [8] was inactive. Besides, the inhibition result in assay [7] was “inactive”.

Turning to `Fc1ccc2c(Cc3c[nH]c4cc(F)ccc34)c[nH]c2c1`, the EC50 is 0.625 µM in assay [2] and 7.53 µM in assay [4]. In addition, the values for the Emax in assay [3] and in assay [5] were 89% and 48%, respectively. Also, the result in assay [6] and in assay [8] was inactive. In assay [7], the inhibition result is “inactive”.

For the compound `COc1cccc2c(Cc3c[nH]c4c(OC)cccc34)c[nH]c12`, the inhibition entry in assay [1] and in assay [7] was “inactive” in each case. In assay [2], the EC50 was greater than 10 µM. Moreover, the Emax in assay [3] was 18%. In addition, the result in assay [6] and in assay [8] was inactive.

Turning to `COc1ccc2[nH]cc(Cc3c[nH]c4ccccc34)c2c1`, the values for the EC50 in assay [2] and in assay [4] were 1.89 µM and 6.47 µM, respectively. Further, the Emax in assay [3] worked out at 97%; in assay [5] it was 110%. Further, the result in assay [6] and in assay [8] was inactive. Besides, the inhibition entry in assay [7] was “inactive”.

Regarding `COc1ccc(C(c2c[nH]c3ccccc23)c2c[nH]c3ccccc23)cc1`, the inhibition entry in assay [1] and in assay [7] was “inactive” in each case. The EC50 in assay [2] is greater than 10 µM. Moreover, the Emax in assay [3] was -3%. Besides, the outcome in assay [6] and in assay [8] was inactive.

`Cc1cccc2[nH]cc(Cc3c[nH]c4cccc(C)c34)c12`: the EC50 in assay [2] is 0.987 µM; in assay [4], greater than 10 µM. In addition, the Emax amounted to 112% in assay [3] and 24% in assay [5]. Moreover, the result in assay [6] and in assay [8] was inactive. Also, in assay [7], the inhibition result was “inactive”.

For the compound `O=C(O)c1ccc2[nH]cc(Cc3c[nH]c4ccccc34)c2c1`, the inhibition result in assay [1] and in assay [7] was “inactive” throughout. Also, the EC50 in assay [2] was greater than 10 µM. For the same compound, the Emax in assay [3] was 5%. The result in assay [6] and in assay [8] was inactive.
